≈ marks a conversion by molar mass, not a printed value.
Columns and labels:
K. pneumoniae BAA 1705 = experiment: MIC by broth microdilution against K. pneumoniae BAA 1705; format: cell-based; conditions: Klebsiella pneumoniae, BAA1705, read-out: MIC against K. pneumoniae BAA 1705
A. baumannii BAA 1605 = experiment: MIC by broth microdilution against A. baumannii BAA 1605; format: cell-based; conditions: Acinetobacter baumannii, BAA1605, read-out: MIC against A. baumannii BAA 1605
MRSA NRS 10186 = experiment: MIC against clinical MRSA isolate NRS 10186; format: cell-based; conditions: Staphylococcus aureus, MRSA|NRS10186, read-out: MIC against MRSA NRS 10186
[1] = tested on: clinical MDR S. aureus isolates (MRSA and VRSA); experiment: MIC against clinical MDR S. aureus isolates, whole panel; format: cell-based, Staphylococcus aureus; conditions: nine MRSA and three VRSA strains
MRSA NRS 10198 = experiment: MIC against clinical MRSA isolate NRS 10198; format: cell-based; conditions: Staphylococcus aureus, MRSA|NRS10198, read-out: MIC against MRSA NRS 10198
MRSA NRS 10192 = experiment: MIC against clinical MRSA isolate NRS 10192; format: cell-based; conditions: Staphylococcus aureus, MRSA|NRS10192, read-out: MIC against MRSA NRS 10192
VRSA VRS 12 = experiment: MIC against clinical VRSA isolate VRS 12; format: cell-based; conditions: Staphylococcus aureus, read-out: MIC against VRSA VRS 12
VRSA VRS 4 = experiment: MIC against clinical VRSA isolate VRS 4; format: cell-based; conditions: Staphylococcus aureus, read-out: MIC against VRSA VRS 4
MRSA NRS 10193 = experiment: MIC against clinical MRSA isolate NRS 10193; format: cell-based; conditions: Staphylococcus aureus, MRSA|NRS10193, read-out: MIC against MRSA NRS 10193
MRSA NRS 10100 = experiment: MIC against clinical MRSA isolate NRS 10100; format: cell-based; conditions: Staphylococcus aureus, MRSA|NRS10100, read-out: MIC against MRSA NRS 10100
MRSA NRS 10119 = experiment: MIC against clinical MRSA isolate NRS 10119; format: cell-based; conditions: Staphylococcus aureus, MRSA|NRS10119, read-out: MIC against MRSA NRS 10119
MRSA NRS 10191 = experiment: MIC against clinical MRSA isolate NRS 10191; format: cell-based; conditions: Staphylococcus aureus, MRSA|NRS10191, read-out: MIC against MRSA NRS 10191
S. aureus ATCC 29213 [2] = experiment: MIC by broth microdilution against S. aureus ATCC 29213; format: cell-based, Staphylococcus aureus; conditions: Staphylococcus aureus, ATCC29213, read-out: MIC against S. aureus ATCC 29213, broth microdilution, 37 °C, 16–18 h
MRSA NRS 10194 = experiment: MIC against clinical MRSA isolate NRS 10194; format: cell-based; conditions: Staphylococcus aureus, MRSA|NRS10194, read-out: MIC against MRSA NRS 10194
E. coli ATCC 25922 = experiment: MIC by broth microdilution against E. coli ATCC 25922; format: cell-based; conditions: Escherichia coli, ATCC25922, read-out: MIC against E. coli ATCC 25922
MRSA NRS 10129 = experiment: MIC against clinical MRSA isolate NRS 10129; format: cell-based; conditions: Staphylococcus aureus, MRSA|NRS10129, read-out: MIC against MRSA NRS 10129
VRSA VRS 1 = experiment: MIC against clinical VRSA isolate VRS 1; format: cell-based; conditions: Staphylococcus aureus, read-out: MIC against VRSA VRS 1
Vero cells (ATCC CCL-81) = experiment: Cell cytotoxicity assay; format: cell-based; conditions: CC50 Vero cells / MIC S. aureus ATCC 29213
S. aureus ATCC 29213 [3] = experiment: Drug interaction of 22 with FDA-approved drugs, checkerboard method; format: cell-based, Staphylococcus aureus; conditions: for MIC of drug in the presence of “22” “B”: S. aureus ATCC 29213, checkerboard, in combination with 22; for MIC: Staphylococcus aureus, ATCC29213, 24 h, read-out: MIC (drug alone); for Inference (drug interaction): combination of 22 with the drug, S. aureus ATCC 29213
S. aureus ATCC 29213 [4] = experiment: Time–kill kinetics; format: cell-based, Staphylococcus aureus; conditions: 10× MIC, 24 h
In short: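 Bacteria diluted to ~10^6 cfu/mL and exposed to test compound at 1× and 10× MIC, with controls, at 37 °C for 24 h. Samples taken at 1, 6 and 24 h, serially diluted ten-fold in PBS, and spread on MHA. Plates incubated at 37 °C for 24 h and colonies counted. Surviving cfu/mL plotted against time with and without compound.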

| Compound | MIC (K. pneumoniae BAA 1705) | MIC (A. baumannii BAA 1605) | MIC (MRSA NRS 10186) | MIC against MRSA and VRSA isolates (range over the panel) [1] | MIC (MRSA NRS 10198) | MIC (MRSA NRS 10192) | MIC (VRSA VRS 12) | MIC (VRSA VRS 4) | MIC (MRSA NRS 10193) | MIC (MRSA NRS 10100) | MIC (MRSA NRS 10119) | MIC (MRSA NRS 10191) | MIC (S. aureus ATCC 29213 [2]) | MIC (MRSA NRS 10194) | MIC (E. coli ATCC 25922) | MIC (MRSA NRS 10129) | MIC (VRSA VRS 1) | Selectivity index with respect to S. aureus ATCC 29213 (SI) (Vero cells (ATCC CCL-81)) | MIC of drug in the presence of “22” “B” (S. aureus ATCC 29213 [3]) | MIC (S. aureus ATCC 29213 [3]) | other results |
| --- | --- | --- | --- | --- | --- | --- | --- | --- | --- | --- | --- | --- | --- | --- | --- | --- | --- | --- | --- | --- | --- |
| O=C(Nc1ccc(Cl)c(C(F)(F)F)c1)c1cc(Cl)ccc1O [Compound 20, 5-Chloro-N-(4ʹ-chloro-3ʹ-(trifluoromethyl)phenyl)-2-hydroxybenzamide] | > 64 µg/mL | > 64 µg/mL | 0.5 µg/mL (≈ 1.43 µM) | 0.25 to 0.5 µg/mL | 0.5 µg/mL (≈ 1.43 µM) | 0.5 µg/mL (≈ 1.43 µM) | 0.5 µg/mL (≈ 1.43 µM) | 0.25 µg/mL (≈ 0.714 µM) | 0.5 µg/mL (≈ 1.43 µM) | 0.5 µg/mL (≈ 1.43 µM) | 0.5 µg/mL (≈ 1.43 µM) | 0.5 µg/mL (≈ 1.43 µM) | 0.25 µg/mL (≈ 0.714 µM) | 0.5 µg/mL (≈ 1.43 µM) | > 64 µg/mL | 0.5 µg/mL (≈ 1.43 µM) | 0.5 µg/mL (≈ 1.43 µM) |  |  |  |  |
| O=C(Nc1ccc(Br)c(C(F)(F)F)c1)c1ccccc1O [Compound 21, N-(4ʹ-bromo-3ʹ-(trifluoromethyl)phenyl)-2-hydroxybenzamide] | > 64 µg/mL | > 64 µg/mL |  |  |  |  |  |  |  |  |  |  | 0.5 µg/mL (≈ 1.39 µM) |  | > 64 µg/mL |  |  | <10 |  |  |  |
| O=C(Nc1cccc(C(F)(F)F)c1)c1cc(Cl)ccc1O [Compound 23, 5-Chloro-N-(3ʹ-(trifluoromethyl)phenyl)-2-hydroxybenzamide] | > 64 µg/mL | > 64 µg/mL |  |  |  |  |  |  |  |  |  |  | 0.5 µg/mL (≈ 1.58 µM) |  | > 64 µg/mL |  |  | <10 |  |  |  |
| O=C(Nc1ccc(Cl)cc1)c1cc(Cl)ccc1O [Compound 24, 5-Chloro-N-(4ʹ-chlorophenyl)-2-hydroxybenzamide] | > 64 µg/mL | > 64 µg/mL | 0.5 µg/mL (≈ 1.77 µM) | 0.25 to 0.5 µg/mL | 0.5 µg/mL (≈ 1.77 µM) | 0.5 µg/mL (≈ 1.77 µM) | 0.5 µg/mL (≈ 1.77 µM) | 0.5 µg/mL (≈ 1.77 µM) | 0.5 µg/mL (≈ 1.77 µM) | 0.5 µg/mL (≈ 1.77 µM) | 0.25 µg/mL (≈ 0.886 µM) | 0.5 µg/mL (≈ 1.77 µM) | 0.5 µg/mL (≈ 1.77 µM) | 0.5 µg/mL (≈ 1.77 µM) | > 64 µg/mL | 0.5 µg/mL (≈ 1.77 µM) | 0.5 µg/mL (≈ 1.77 µM) |  |  |  |  |
| O=C(Nc1ccc(Br)cc1)c1cc(Cl)ccc1O [Compound 25, 5-Chloro-N-(4ʹ-bromophenyl)-2-hydroxybenzamide] | > 64 µg/mL | > 64 µg/mL | 0.5 µg/mL (≈ 1.53 µM) | 0.25 to 0.5 µg/mL | 0.5 µg/mL (≈ 1.53 µM) | 0.5 µg/mL (≈ 1.53 µM) | 0.5 µg/mL (≈ 1.53 µM) | 0.5 µg/mL (≈ 1.53 µM) | 0.5 µg/mL (≈ 1.53 µM) | 0.5 µg/mL (≈ 1.53 µM) | 0.25 µg/mL (≈ 0.766 µM) | 0.5 µg/mL (≈ 1.53 µM) | 0.5 µg/mL (≈ 1.53 µM) | 0.5 µg/mL (≈ 1.53 µM) | > 64 µg/mL | 0.5 µg/mL (≈ 1.53 µM) | 0.5 µg/mL (≈ 1.53 µM) |  |  |  |  |
| C[C@H]1COc2c(N3CCN(C)CC3)c(F)cc3c(=O)c(C(=O)O)cn1c23 [Levofloxacin, reference compound] | 64 µg/mL (≈ 177 µM) | 8 µg/mL (≈ 22.1 µM) | 8 µg/mL (≈ 22.1 µM) |  | 32 µg/mL (≈ 88.6 µM) | 8 µg/mL (≈ 22.1 µM) | 32 µg/mL (≈ 88.6 µM) | > 64 µg/mL | 32 µg/mL (≈ 88.6 µM) | 0.25 µg/mL (≈ 0.692 µM) | 16 µg/mL (≈ 44.3 µM) | 16 µg/mL (≈ 44.3 µM) | 0.25 µg/mL (≈ 0.692 µM) | 0.125 µg/mL (≈ 0.346 µM) | 0.0156 µg/mL (≈ 0.0432 µM) | 0.25 µg/mL (≈ 0.692 µM) | 64 µg/mL (≈ 177 µM) | >400 | 0.25 µg/mL | 0.25 µg/mL | Inference (drug interaction) (S. aureus ATCC 29213 [3]): No interaction |
| C[C@@H](O)[C@H]1C(=O)N2C(C(=O)O)=C(S[C@@H]3CN[C@H](C(=O)N(C)C)C3)[C@H](C)[C@H]12 [Meropenem, reference compound] |  |  | 16 µg/mL (≈ 41.7 µM) |  | > 64 µg/mL | 32 µg/mL (≈ 83.4 µM) | 16 µg/mL (≈ 41.7 µM) | > 64 µg/mL | > 64 µg/mL | 64 µg/mL (≈ 167 µM) | > 64 µg/mL | > 64 µg/mL |  | 4 µg/mL (≈ 10.4 µM) |  | 16 µg/mL (≈ 41.7 µM) | > 64 µg/mL |  | 0.5 µg/mL | 0.5 µg/mL | Inference (drug interaction) (S. aureus ATCC 29213 [3]): No interaction |
| CN[C@H](CC(C)C)C(=O)N[C@H]1C(=O)N[C@@H](CC(N)=O)C(=O)N[C@H]2C(=O)N[C@H]3C(=O)N[C@H](C(=O)N[C@H](C(=O)O)c4cc(O)cc(O)c4-c4cc3ccc4O)[C@H](O)c3ccc(c(Cl)c3)Oc3cc2cc(c3O[C@@H]2O[C@H](CO)[C@@H](O)[C@H](O)[C@H]2O[C@H]2C[C@](C)(N)[C@H](O)[C@H](C)O2)Oc2ccc(cc2Cl)[C@H]1O [Vancomycin, reference compound] |  |  | 1 µg/mL (≈ 0.69 µM) |  | 2 µg/mL (≈ 1.38 µM) | 2 µg/mL (≈ 1.38 µM) | > 64 µg/mL | > 64 µg/mL | 2 µg/mL (≈ 1.38 µM) | 2 µg/mL (≈ 1.38 µM) | 2 µg/mL (≈ 1.38 µM) | 2 µg/mL (≈ 1.38 µM) |  | 1 µg/mL (≈ 0.69 µM) |  | 1 µg/mL (≈ 0.69 µM) | > 64 µg/mL |  | 0.5 µg/mL | 1 µg/mL | cfu reduction in time–kill kinetics (S. aureus ATCC 29213 [4]): ~ 9 log10 cfu/mL; Inference (drug interaction) (S. aureus ATCC 29213 [3]): No interaction |
